Screening results deposited in PubChem BioAssay by Broad Institute.
T cruzi HTS: inhibitors of intracellular Trypanosoma cruzi, primary screen, cell-based, plate reader, single point, set 2. intracellular Trypanosoma cruzi in host cells. hit rate 4.9% among 22,000. AID 651903, 2012. activity score (inhibition), % at 5.01 µM; in the data active = activity score above about 55%;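 note: parasites and compound incubated about four days before reading; 0% = median of neutral control wells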
INS-1E ATP HTS: protection of INS-1E cells from cytokine death, primary screen, ATP luminescence, single point | INS-1E cytokine-induced death, 48 h; normalised: neutral wells 0, positive control 100 | protection from cytokine-induced ATP loss, % at 10 µM | hit rate 0.1% among 20,000;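 active = mean replicate protection from cytokine-induced ATP loss at least 50% and at least 75% of replicates each reaching 50%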
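Assay system: INS-1E rat insulinoma cells. Amount: 8000 cells per well. Medium: phenol-red-free RPMI with 5% fetal bovine serum. Reagent: IL-1β, TNF-α and IFN-γ cytokine mix. Doses: one compound concentration, pin transfer. Schedule: 48 h co-treatment, 10 min post-lysis read. Detection: CellTiter-Glo luminescence measuring cellular ATP.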
A1 apoptosis 2: A1 inhibitors via caspase activation, primary screen, cell-based, luminescence, HTS, two replicates | MEF A1-2A-BIM cells, caspase-Glo luminescence, 3 h; percent of clofoctol response, DMSO zero | caspase activation, % (no concentration beside the values) | 24,000 tested, under 10 active | AID 2465, 2010; in the data active = caspase activation above about 5.9%
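Material: mouse embryonic fibroblasts co-expressing A1 and BIM (A1-2A-BIM), primed for A1 dependence / Quantity: 2500 cells/well / Buffer or medium: RPMI-1640 growth medium with 10% FBS / Doses: 50 nL compound per well, pinned / Schedule: 3 h compound exposure at 37 °C / Signal: Caspase-Glo luminescence (DEVD substrate) / Measure: Caspase-3/7 activation, seen as rise in luminescence signal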
* = called active by the depositor; . = no result given. Only a selection was taken, and hits are over-represented in it overall.

SMILES	T cruzi HTS	INS-1E ATP HTS	A1 apoptosis 2
C[C@@H]1CN([C@@H](C)CO)C(=O)c2cccc(NC(=O)CCCCCC(=O)Nc3ccccc3N)c2O[C@@H]1CN(C)S(=O)(=O)c1ccc(F)cc1	36.3	-0.2	1.1
C[C@@H]1CN([C@H](C)CO)C(=O)Cc2cc(NC(=O)Cc3cn(C)c4ccccc34)ccc2O[C@H]1CN(C)Cc1ccncc1	-15.0	14.1	-1.7
Cc1noc(C)c1NC(=O)Nc1ccc2c(c1)C(=O)N([C@H](C)CO)C[C@@H](C)[C@H](CN(C)C(=O)Nc1ccc(F)cc1)OCCCC[C@H](C)O2	.	.	0.7
Cc1ccc(S(=O)(=O)Nc2ccc3c(c2)CC(=O)N([C@@H](C)CO)C[C@@H](C)[C@H](CN(C)Cc2ccc(C(F)(F)F)cc2)O3)cc1	.	.	-0.3
C[C@@H]1CN([C@H](C)CO)C(=O)Cc2cc(NC(=O)Cc3cn(C)c4ccccc34)ccc2O[C@@H]1CN(C)CC1CCCCC1	21.3	0.9	-0.3
C[C@@H]1CN([C@H](C)CO)C(=O)Cc2cc(NS(=O)(=O)c3ccc(F)cc3)ccc2O[C@H]1CN(C)Cc1ccc(C(F)(F)F)cc1	47.8	-13.4	0.9
C[C@@H]1CN([C@H](C)CO)C(=O)c2cccc(NC(=O)C3CCCCC3)c2O[C@@H]1CN(C)Cc1ccc(C(=O)Nc2ccccc2N)cc1	.	.	-0.7
C[C@@H]1CN([C@H](C)CO)C(=O)c2cc(N(C)C)ccc2O[C@@H]1CN(C)Cc1ccc(C(=O)Nc2ccccc2N)cc1	70.8*	62.7*	.
C[C@H](CO)N1C[C@H](C)[C@@H](CN(C)Cc2ccc(C(F)(F)F)cc2)Oc2c(NC(=O)c3ccncc3)cccc2C1=O	83.3*	-15.1	0.4
COc1ccc(S(=O)(=O)Nc2ccc3c(c2)CC(=O)N([C@@H](C)CO)C[C@@H](C)[C@@H](CN(C)S(=O)(=O)c2ccc(Cl)cc2)O3)cc1	60.4*	7.2	.
C[C@@H]1CN([C@H](C)CO)C(=O)c2cccc(NC(=O)CCCCCC(=O)Nc3ccccc3N)c2O[C@H]1CN(C)Cc1ccc(Cl)c(Cl)c1	.	.	-2.0
O=C(N/N=C/c1cc(I)cc(I)c1O)c1ccccc1O	81.7*	-104.8	-2.6
C[C@H]1CN([C@@H](C)CO)C(=O)Cc2cc(NC(=O)Cc3cn(C)c4ccccc34)ccc2O[C@H]1CN(C)Cc1ccc(-c2ccccc2)cc1	42.9	-38.1	-0.8
Cc1ccc(S(=O)(=O)Nc2ccc3c(c2)C(=O)N([C@@H](C)CO)C[C@H](C)[C@H](CN(C)Cc2ccc(C(=O)O)cc2)O3)cc1	-18.8	8.0	.
Cc1ccccc1/C=N/NC(=O)c1ccccc1O	-13.4	-28.4	-6.5
C[C@H](CO)N1C[C@H](C)[C@@H](CN(C)Cc2ccc(C(=O)Nc3ccccc3N)cc2)Oc2c(NS(=O)(=O)c3ccccc3)cccc2C1=O	51.3	-3.9	-0.2
CC(C)=CCC[C@@H](C)C/C=N/NC(=O)CCCCC(=O)NO	13.9	2.6	0.2
C=CCNC(=O)[C@H]1[C@@H]2C(=O)O[C@@H](c3ccccc3)[C@@H](c3ccccc3)N2[C@@H](c2ccc(OCCO)cc2)[C@]12C(=O)N(C(=O)OCCOC)c1ccc(C#CC3=CCCCC3)cc12	.	.	-1.1
COc1ccc([Si](C)(C)[C@H]2[C@H](CCO)O[C@@]3(C(=O)N(c4ccccc4)c4ccccc43)[C@@H]2C)cc1	.	.	-1.4
C[C@H](CO)N1C[C@H](C)[C@@H](CN(C)Cc2ccc(Oc3ccccc3)cc2)Oc2c(NC(=O)c3ccc(-c4nccs4)cc3)cccc2C1=O	66.9*	-16.6	0.0
COc1ccc(NC(=O)N(C)C[C@H]2Oc3c(NS(=O)(=O)c4ccccc4)cccc3C(=O)N([C@@H](C)CO)C[C@@H]2C)cc1	-36.2	6.5	0.5
COc1ccc(NC(=O)Nc2cccc3c2O[C@H](CN(C)Cc2ccc(Cl)c(Cl)c2)[C@H](C)CN([C@H](C)CO)C3=O)cc1	16.1	-35.6	.
O=C(C1=C[C@@H](c2ccc3c(c2)Cc2ccccc2-3)C[C@@H](OCc2ccc(CO)cc2)O1)N1CCCCC1	.	.	-1.9
O=C(O)CCCCCCC(=O)N/N=C/c1ccc(O)cc1Br	-14.8	2.9	-0.7
CC(C)=CCC[C@H](C)C/C=N/NC(=O)c1cccc(C(=O)NO)c1	-7.9	2.8	1.6
O=C(N/N=C\c1cccc(O)c1O)c1ccccc1O	68.2*	-132.9	.
Cc1ccc(S(=O)(=O)N(C)C[C@H]2Oc3ccc(NS(=O)(=O)c4ccc(F)cc4)cc3CC(=O)N([C@H](C)CO)C[C@H]2C)cc1	62.6*	-3.8	0.7
COc1ccc(S(=O)(=O)Nc2ccc3c(c2)C(=O)N([C@H](C)CO)C[C@H](C)[C@@H](CN(C)Cc2ccc(C(F)(F)F)cc2)O3)cc1	64.1*	-11.6	-0.6
